Our source for the inhibition, EC50 and CC50 values is ChEMBL document CHEMBL1177662, “Anti-influenza activity of phenethylphenylphthalimide analogs derived from thalidomide” (Bioorg Med Chem, 2010).

Activity calls are given as the source filed them. No cut-off for these calls is given here.

Data set [1] concerns the target Polymerase acidic protein (Influenza A virus (A/Puerto Rico/8/1934(H1N1))) (UniProt P03433). The experiment in a line: Inhibition of Influenza A (A/PR/8/34/ (H1N1)) RNA polymerase acidin protein endonuclease PA domain assessed as M13mp18 ss DNA at 10 uM. In short, it runs like this: (§1)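 Recombinant His-tagged PA N-terminal endonuclease domain (residues 1–220), expressed in E. coli and purified by Ni-agarose and anion exchange. 0.35 μg (about 0.1 μM final) in 100 μl buffer at pH 7.3, with 1 μg M13mp18 circular ssDNA substrate and compound at 1 or 10 μM. A no-enzyme control was included. Digestion read by agarose electrophoresis with ethidium bromide staining.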

Data set [2] shares this target. The experiment in a line: Inhibition of Influenza A (A/PR/8/34/ (H1N1)) RNA polymerase acidin protein endonuclease PA domain assessed as M13mp18 ss DNA at 1 uM. The method in brief:
as §1

The subject of data set [3] is Influenza A virus. The experiment in a line: Antiviral activity against Influenza A (A/PR/8/34/ (H1N1)) infected in MDCK cells assessed as inhibition of virus-induced cell death. The class given is functional, organism-based. The note with it: A/Puerto Rico/8/1934(H1N1). In short, it runs like this:
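Confluent MDCK monolayers (MEM, 10% FBS, 37 °C). Compound (0.63–80 μM, DMSO vehicle) premixed with 100 TCID50 H1N1 PR8 plus trypsin for 30 min at 37 °C, then added to PBS-washed cells. Incubated 4 days at 34 °C, 5% CO2. Formaldehyde-fixed, naphthol blue black stain, OD630 read. Viability scaled to mock (100%) and virus-only (0%) wells. Triplicate; EC50 estimated from dose–response curve.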

Data set [4] can be described thus: Cytotoxicity against dog MDCK cells. Format: cell-based, Canis lupus familiaris. The method in brief: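 Confluent MDCK monolayers (MEM, 10% FBS, 37 °C) exposed without virus to compound (0.63–80 μM, DMSO vehicle), premixed with trypsin 30 min at 37 °C. Incubated 4 days at 34 °C, 5% CO2. Formaldehyde fixation, naphthol blue black staining of viable cells, OD630 read. Triplicate; CC50 estimated from dose–response curve.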

Regarding `COc1ccc(CCc2ccc(N3C(=O)c4c(Cl)c(Cl)c(Cl)c(Cl)c4C3=O)cc2)cc1OC`, the inhibition entry in data set [1] and in data set [2] was “inactive” throughout.
For the compound `O=C1c2ccccc2C(=O)N1c1ccc(/C=C/c2ccc(O)c(O)c2)cc1`, the inhibition entry in data set [1] and in data set [2] was “inactive” each time.
In the case of `COc1ccc(/C=C/c2cccc(N3C(=O)c4c(Cl)c(Cl)c(Cl)c(Cl)c4C3=O)c2)cc1OC`, the inhibition result in data set [1] and in data set [2] was “inactive” each time.
Consider `COc1ccc(CCc2cccc(N3C(=O)c4c(Cl)c(Cl)c(Cl)c(Cl)c4C3=O)c2)cc1OC`, for which the inhibition result in data set [1] and in data set [2] was “inactive” each time.
For `COc1ccc(CCc2ccc(N3C(=O)c4ccccc4C3=O)cc2)cc1`, the inhibition result in data set [1] and in data set [2] was “inactive” throughout.
With `COc1cccc(CCc2cccc(N3C(=O)c4c(Cl)c(Cl)c(Cl)c(Cl)c4C3=O)c2)c1`, the inhibition entry in data set [1] and in data set [2] was “inactive” in each case.
As to `O=C1c2ccccc2C(=O)N1c1cccc(CCc2ccc(O)c(O)c2)c1`, in data set [1], the inhibition entry was “Active”. The EC50 in data set [3] came out at 26 µM. For the same compound, the inhibition entry in data set [2] was “inactive”.
In the case of `O=C1c2ccccc2C(=O)N1c1ccccc1CCc1ccc(O)c(O)c1`, the CC50 in data set [4] was more than 80 µM. For the same compound, in data set [1], the inhibition result was “Active”. The EC50 in data set [3] was 48 µM. Further, the inhibition result in data set [2] is “inactive”.
As to `O=C1c2c(Cl)c(Cl)c(Cl)c(Cl)c2C(=O)N1c1cccc(CCc2ccc(O)cc2)c1`, the inhibition entry in data set [1] and in data set [2] was “inactive” each time.
`O=C1c2c(Cl)c(Cl)c(Cl)c(Cl)c2C(=O)N1c1cccc(CCc2ccc(O)c(O)c2)c1` yielded a CC50 in data set [4] of 44 µM. Moreover, the inhibition entry in data set [1] and in data set [2] was “inactive” throughout. Also, the EC50 in data set [3] was more than 80 µM.
For `O=C1c2ccccc2C(=O)N1c1ccccc1CCc1ccccc1`, the inhibition entry in data set [1] and in data set [2] was “inactive” throughout.
For the compound `COc1ccc(/C=C/c2ccc(N3C(=O)c4c(Cl)c(Cl)c(Cl)c(Cl)c4C3=O)cc2)cc1OC`, the inhibition entry in data set [1] and in data set [2] was “inactive” throughout.
As to `O=C1c2c(Cl)c(Cl)c(Cl)c(Cl)c2C(=O)N1c1cccc(/C=C/c2ccccc2)c1`, the inhibition entry in data set [1] and in data set [2] was “inactive” each time.
Regarding `O=C1c2ccccc2C(=O)N1c1ccc(CCc2ccccc2)cc1`, the inhibition result in data set [1] and in data set [2] was “inactive” throughout.
With `COc1cccc(CCc2ccc(N3C(=O)c4c(Cl)c(Cl)c(Cl)c(Cl)c4C3=O)cc2)c1`, the inhibition entry in data set [1] and in data set [2] was “inactive” throughout.
Turning to `COc1ccc(CCc2ccccc2N2C(=O)c3c(Cl)c(Cl)c(Cl)c(Cl)c3C2=O)cc1OC`, the inhibition entry in data set [1] and in data set [2] was “inactive” throughout.
With `COc1ccc(CCc2cccc(N3C(=O)c4ccccc4C3=O)c2)cc1OC`, the inhibition entry in data set [1] and in data set [2] was “inactive” in each case.
For the compound `O=C1c2ccccc2C(=O)N1c1ccc(/C=C/c2ccccc2)cc1`, the inhibition entry in data set [1] and in data set [2] was “inactive” in each case.
With `COc1ccc(CCc2ccccc2N2C(=O)c3ccccc3C2=O)cc1OC`, the CC50 in data set [4] is more than 80 µM. In addition, the inhibition entry in data set [1] was “inactive”. Further, the EC50 in data set [3] was more than 80 µM.
Turning to `O=C1c2c(Cl)c(Cl)c(Cl)c(Cl)c2C(=O)N1c1cccc(/C=C/c2ccc(O)c(O)c2)c1`, the inhibition entry in data set [1] and in data set [2] was “inactive” each time.
For the compound `O=C1c2c(Cl)c(Cl)c(Cl)c(Cl)c2C(=O)N1c1cccc(CCc2ccccc2)c1`, the inhibition result in data set [1] and in data set [2] was “inactive” throughout.
Regarding `O=C1c2c(Cl)c(Cl)c(Cl)c(Cl)c2C(=O)N1c1ccc(CCc2cccc(O)c2)cc1`, the inhibition entry in data set [1] and in data set [2] was “inactive” each time.
Consider `O=C1c2c(Cl)c(Cl)c(Cl)c(Cl)c2C(=O)N1c1ccc(CCc2ccc(O)cc2)cc1`, for which the inhibition entry in data set [1] and in data set [2] was “inactive” throughout.
`COc1ccc(CCc2ccc(N3C(=O)c4ccccc4C3=O)cc2)cc1OC`: the inhibition result in data set [1] and in data set [2] was “inactive” throughout.
In the case of `O=C1c2c(Cl)c(Cl)c(Cl)c(Cl)c2C(=O)N1c1ccc(/C=C\c2ccccc2)cc1`, the inhibition entry in data set [1] and in data set [2] was “inactive” in each case.
Turning to `O=C1c2c(Cl)c(Cl)c(Cl)c(Cl)c2C(=O)N1c1cccc(CCc2cccc(O)c2)c1`, the inhibition result in data set [1] and in data set [2] was “inactive” throughout.
Consider `COc1ccc(CCc2cccc(N3C(=O)c4c(Cl)c(Cl)c(Cl)c(Cl)c4C3=O)c2)cc1`, for which the inhibition entry in data set [1] and in data set [2] was “inactive” throughout.
For `O=C1c2ccccc2C(=O)N1c1ccc(CCc2cccc(O)c2)cc1`, the CC50 in data set [4] was more than 80 µM. Also, the inhibition entry in data set [1] and in data set [2] was “inactive” throughout. Moreover, in data set [3], the EC50 is more than 80 µM.
On to `COc1cccc(CCc2ccc(N3C(=O)c4ccccc4C3=O)cc2)c1`, for which the inhibition result in data set [1] and in data set [2] was “inactive” each time.
As for `O=C1c2ccccc2C(=O)N1c1ccc(CCc2ccc(O)cc2)cc1`, the inhibition result in data set [1] and in data set [2] was “inactive” throughout.
For `O=C1c2c(Cl)c(Cl)c(Cl)c(Cl)c2C(=O)N1c1ccc(CCc2ccccc2)cc1`, the inhibition entry in data set [1] and in data set [2] was “inactive” throughout.
`O=C1c2c(Cl)c(Cl)c(Cl)c(Cl)c2C(=O)N1c1ccc(/C=C/c2ccccc2)cc1`: the inhibition result in data set [1] and in data set [2] was “inactive” in each case.
For the compound `O=C1c2c(Cl)c(Cl)c(Cl)c(Cl)c2C(=O)N1c1cccc(/C=C\c2ccccc2)c1`, the inhibition entry in data set [1] and in data set [2] was “inactive” each time.
With `COc1ccc(CCc2ccc(N3C(=O)c4c(Cl)c(Cl)c(Cl)c(Cl)c4C3=O)cc2)cc1`, the inhibition entry in data set [1] and in data set [2] was “inactive” in each case.
As for `O=C1c2c(Cl)c(Cl)c(Cl)c(Cl)c2C(=O)N1c1ccccc1CCc1ccccc1`, the inhibition entry in data set [1] and in data set [2] was “inactive” throughout.
On to `O=C1c2c(Cl)c(Cl)c(Cl)c(Cl)c2C(=O)N1c1ccc(CCc2ccc(O)c(O)c2)cc1`, for which the CC50 in data set [4] was more than 80 µM. In addition, the inhibition result in data set [1] and in data set [2] was “inactive” throughout. Besides, the EC50 in data set [3] was found to be 24 µM.
With `O=C1c2c(Cl)c(Cl)c(Cl)c(Cl)c2C(=O)N1c1ccccc1CCc1ccc(O)c(O)c1`, the inhibition entry in data set [1] and in data set [2] was “inactive” each time.
